Measured values: ChEMBL document CHEMBL1137800, “Evaluation of marine sponge metabolites for cytotoxicity and signal transduction activity” (J Nat Prod, 1993)
Values after ≈ are worked out from the molar mass of the structure shown. Active and inactive are the calls of the source. No cut-off for these calls is given here.

What was measured:
A549 [1] = test: Cytotoxicity against human A549 cells after 48 hrs by MTT assay; type: functional, cell-based; details: A549, 48 h
Procedure, shortened: (§1)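 A549 and HT-29 cells grown in RPMI 1640 with 10% horse serum and exposed at 37° in gentamicin-containing medium, with MeOH vehicle evaporated. Exposure ran 48 h […] before MTT was added for 90 min. Formazan dissolved in acidified iPrOH and A570 read. IC50 from logit-regression of absorbance versus drug-free wells; 5-fluorouracil and adriamycin included as controls.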

Mus musculus [2] = species: Mus musculus; test: Induction of PKC-mediated mouse EL-4.IL-2 cells adherence by MTT assay
Procedure, shortened: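 EL-4.IL-2 cells (2.5×10^5/well) in RPMI 1640 with 10% FCS and 2-mercaptoethanol, incubated 1 h at 37° with compound in triplicate, without PMA and also with 16 nM PMA (final), EtOH ≤1.25%. Non-adherent cells removed by four shaking washes. Adherent cells quantified by MTT (4 h) with iPrOH solubilisation at 570 nm. Parallel unwashed plate monitored cytotoxicity.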

HT-29 = test: Cytotoxicity against human HT-29 cells after 48 hrs by MTT assay; type: functional, cell-based; details: HT-29, 48 h; procedure, shortened: as §1
P388 = test: Cytotoxicity against mouse P388 cells after 48 hrs by MTT assay; type: functional, cell-based; details: P388, 48 h
Procedure, shortened: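 P-388 cells seeded at 1×10^5 cells/ml in RPMI 1640 with 10% horse serum and gentamicin (50 μg/ml). Exposed 48 h at 37° to compound at 10.0, 1.0, 0.10 or 0.010 μg/ml; MeOH vehicle evaporated under vacuum. MTT added for 90 min, formazan dissolved in acidified iPrOH, A570 read. IC50 from linear regression of logit-transformed absorbance relative to drug-free wells.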

[3] = Cytotoxicity against mouse EL-4.IL-2 cells after 3 to 4 days by Trypan blue exclusion test; type: functional, cell-based
Mus musculus [4] = species: Mus musculus; test: Inhibition of PKC-mediated mouse EL-4.IL-2 cells adherence by MTT assay
Procedure, shortened: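 Mouse EL-4.IL-2 cells (2.5×10^5/well, within 15 passages of frozen stock) incubated 1 h at 37° with compounds in triplicate, with PMA (16 nM final) or without PMA; final EtOH ≤1.25%. Four shaker wash cycles. Adherent cells read by MTT, 4 h at 37°, formazan dissolved in iPrOH, A570. A parallel unwashed plate without PMA monitored cytotoxicity. Adherence inhibitor: blocks PMA-induced adherence, induces none alone, not cytotoxic.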

M19-MEL = test: Cytotoxicity against human M19-MEL cells; type: functional; details: read-out: Log10LC50 (converted)
SK-MEL-5 = test: Cytotoxicity against human SK-MEL-5 cells; type: functional; details: read-out: Log10LC50 (converted)
A549 [5] = test: Antitumor activity against human A549 cells xenografted in mouse at 0.3 mg/kg relative to control; type: functional
Malme-3M = test: Cytotoxicity against human MALME-3M cells; type: functional; details: read-out: Log10LC50 (converted)
Mus musculus [6] = test: Toxicity in human A549 cells xenografted mouse at 0.3 mg/kg; type: organism-based; set-up: dose 0.3 mg/kg; details: in vivo

Activity (Mus musculus [4])	SMILES	IC50 (A549 [1]) [µg/mL]	Activity (Mus musculus [2])	IC50 (HT-29) [µg/mL]	IC50 (P388) [µg/mL]	IC50 [3] [µg/mL]	CC50 (M19-MEL) [µM]	CC50 (SK-MEL-5) [µM]	Activity (A549 [5])	CC50 (Malme-3M) [µM]	Activity (Mus musculus [6])	T/C (A549 [5]) [%]
–	[C-]#[N+][C@@]12CCC(=C)[C@H]3[C@H](CC(C)(C)NC=O)C[C@H](C)[C@@H](CC[C@@H]1C)[C@@H]32	5.3 (≈ 15.5 µM)	Active	3.5 (≈ 10.2 µM)	4.2 (≈ 12.3 µM)	2.9 (≈ 8.47 µM)	–	–	–	–	–	–
Active	C[C@H]1CC[C@H]2C(C)(C)CCC[C@]23Oc2ccc(O)cc2C[C@]13C [AUREOL]	4.3 (≈ 13.7 µM)	–	4.7 (≈ 14.9 µM)	> 20	9.9 (≈ 31.5 µM)	–	–	–	–	–	–
–	CSc1c2c3c(n1C)C(=O)C(=O)C(Cl)=C3NCC2 [BATZELLINE A]	0.7 (≈ 2.48 µM)	Active	2.8 (≈ 9.9 µM)	5.3 (≈ 18.7 µM)	22.9 (≈ 81 µM)	6.61	6.61	inactive	15.5	–	–
–	CCCCCCCCCCCCCCCC[C@@]1(OC)C=C[C@@H](CC(=O)OC)OO1 [CHONDRILLIN]	0.3 (≈ 0.727 µM)	Active	1.1 (≈ 2.67 µM)	2.4 (≈ 5.82 µM)	0.4 (≈ 0.969 µM)	–	–	inactive	–	–	–
–	COC1=Cc2ccnc3ccnc(c23)C1=O [DEMETHYLOXY-AAPTAMINE]	5.2 (≈ 24.5 µM)	Active	1.5 (≈ 7.07 µM)	1.6 (≈ 7.54 µM)	< 0.05	–	–	–	–	–	–
Active	CN(C)CCc1c2ncsc2c2c3c(c4ccccc4nc13)C=CN2C [DERCITIN]	0.07 (≈ 0.194 µM)	–	0.02 (≈ 0.0555 µM)	0.2 (≈ 0.555 µM)	< 6	–	–	–	–	–	–
–	[C-]#[N+]C(C)(C)C[C@@H]1C[C@H](C)[C@H]2CC[C@H](C)[C@@]3([N+]#[C-])CCC(=C)[C@@H]1[C@H]23 [DIISOCYANOAMPHILECTENE]	13 (≈ 40.1 µM)	–	1.2 (≈ 3.7 µM)	0.7 (≈ 2.16 µM)	–	–	–	–	–	–	–
–	O=C1C[C@H]2S[C@H]3C[C@]2(C=C1Br)C1=C(N3)C(=O)c2[nH]cc3c2C1=NCC3 [DISCORHABDINE A]	0.04 (≈ 0.0961 µM)	Active	0.01 (≈ 0.024 µM)	0.1 (≈ 0.24 µM)	4.8 (≈ 11.5 µM)	–	–	–	–	–	–
–	Cn1cc2c3c1C(=O)C1=C(C3=NCC2)C2(C=C(Br)C(=O)C(Br)=C2)CCN1 [DISCORHABDIN]	0.3 (≈ 0.629 µM)	Active	0.1 (≈ 0.21 µM)	0.5 (≈ 1.05 µM)	0.5 (≈ 1.05 µM)	–	–	–	–	–	–
–	C[C@H]1C[C@]2(O[C@H]3C[C@H]4[C@@H]5CC[C@H]6C[C@H](O)CC[C@]6(C)[C@H]5[C@@H](O)C[C@]4(C)[C@H]3[C@@]2(C)O)OC1(C)C [EPIHIPPURISTANOL]	0.04 (≈ 0.0865 µM)	–	0.05 (≈ 0.108 µM)	0.5 (≈ 1.08 µM)	–	–	–	–	–	–	–
–	CO[C@H]([C@H](C)/C=C/N(C)C=O)[C@@H](C)C(=O)CC[C@H](C)[C@H](C[C@@H]1OC(=O)C[C@@H](OC(N)=O)C[C@H](C)C[C@H](O)[C@H](C)[C@@H](OC)c2coc(n2)-c2coc(n2)-c2coc(n2)/C=C/C[C@H](OC)[C@H]1C)OC [KABIRAMIDE C]	0.8 (≈ 0.849 µM)	Active	–	0.3 (≈ 0.318 µM)	0.3 (≈ 0.318 µM)	–	–	–	–	–	–
–	O[C@]12C=C(c3nccc4c3[nH]c3ccccc34)[C@@H]3CCN(CCCC/C=C\CC1)C[C@@]31C[C@@H]3/C=C\CCCCN3[C@H]12 [MANZAMINE A]	1.3 (≈ 2.37 µM)	–	0.8 (≈ 1.46 µM)	2.4 (≈ 4.37 µM)	–	–	–	–	–	–	–
–	C1=C\CC[C@]23CN4CCCC/C=C\CC[C@@]5(O[C@H]5[C@@H](c5nccc6c5[nH]c5ccccc56)[C@@H]2CC4)[C@@H]3NCCCC/1 [MANZAMINE B]	4.5 (≈ 8.17 µM)	–	1.6 (≈ 2.9 µM)	6.6 (≈ 12 µM)	–	–	–	–	–	–	–
–	C1=C\CCCCN(CCc2nccc3c2[nH]c2ccccc23)CCCC/1 [MANZAMINE C]	3.5 (≈ 10.1 µM)	Active	1.5 (≈ 4.32 µM)	2.6 (≈ 7.48 µM)	12 (≈ 34.5 µM)	–	–	–	–	–	–
–	O=C1c2nccc(O)c2-c2nc3ccccc3c3ccnc1c23 [MERIDINE]	4.5 (≈ 15 µM)	Active	0.2 (≈ 0.668 µM)	2 (≈ 6.68 µM)	8.8 (≈ 29.4 µM)	–	–	–	–	–	–
–	CC1(C)CCC[C@]2(C)[C@H]3C=C4C=C(O)C(=O)C=C4O[C@@]3(C)CC[C@@H]12 [PUUPEHENONE]	0.4 (≈ 1.22 µM)	–	0.2 (≈ 0.609 µM)	1.3 (≈ 3.96 µM)	–	–	–	–	–	–	–
–	CC1=CC(=O)[C@]2(C)CC[C@H]([C@H](C)CC(=O)CC(C)C)[C@H]2CC1 [REISWIGIN A]	7.2 (≈ 23.6 µM)	–	6 (≈ 19.7 µM)	8.5 (≈ 27.9 µM)	–	–	–	–	–	–	–
–	CC[C@H](C)[C@H]1C(=O)NCCC(=O)N[C@H]([C@@H](C)CC)C(=O)N(C)[C@@H](C(C)C)C(=O)N(C)[C@@H](C)C(=O)NCCC(=O)N[C@H](CC(C)C)C(=O)N(C)[C@H]([C@@H](C)CC)C(=O)O[C@H](C)[C@H](NC(=O)[C@@H](CC(C)C)N(C)C(=O)[C@@H](NC(=O)COC)C(C)C)C(=O)NCCC(=O)N[C@H](CC(C)C)C(=O)N1C [THEONELLAMINE B]	5.3 (≈ 3.77 µM)	–	5.1 (≈ 3.63 µM)	> 20	–	–	–	–	–	–	–

SMILES	Activity (Mus musculus [4])	IC50 (A549 [1]) [µg/mL]	Activity (Mus musculus [2])	IC50 (HT-29) [µg/mL]	IC50 (P388) [µg/mL]	IC50 [3] [µg/mL]	CC50 (M19-MEL) [µM]	CC50 (SK-MEL-5) [µM]	Activity (A549 [5])	CC50 (Malme-3M) [µM]	Activity (Mus musculus [6])	T/C (A549 [5]) [%]
C/C1=C/C(=O)O[C@@H]2C[C@@H](CC[C@H](C)/C=C\C=C\CC1)O[C@@](O)([C@@H]1CSC(=O)N1)C2 [LATRUNCULIN A]	Active	0.06 (≈ 0.142 µM)	–	0.06 (≈ 0.142 µM)	4.1 (≈ 9.73 µM)	0.1 (≈ 0.237 µM)	–	–	–	–	Non-toxic	146
